Activity calls are given as the source filed them. No cut-off for these calls is given here.
Legend:
[1] = target: Replicase polyprotein 1ab (Middle East respiratory syndrome-related coronavirus (isolate UnitedKingdom/H123990006/2012) (Betacoronavirus England 1) (Humancoronavirus EMC)) (UniProt K9N7C7); assay: Reversible inhibition of MERS-CoV papain-like protease assessed as recovery of enzyme activity at 125 times IC50 using Z-Arg-Leu-Arg-Gly-Gly-AMC as substrate incubated for 1 hr followed by 2-fold dilution and measured by fluorescence assay
Procedure, shortened: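 Dilution method: 4 µM enzyme incubated with compound for 1 h at room temperature in HEPES pH 7.5 assay buffer (2 mM DTT, 0.1 mg/ml BSA, 0.01% Triton X-100). DMSO-only enzyme served as control. Both samples diluted 2-fold, then seven further 2-fold dilutions. Activity read at each step with the continuous Z-RLRGG-AMC fluorescence assay.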

[2] = target: Replicase polyprotein 1ab (Middle East respiratory syndrome-related coronavirus (isolate UnitedKingdom/H123990006/2012) (Betacoronavirus England 1) (Humancoronavirus EMC)) (UniProt K9N7C7); assay: (§1) Inhibition of MERS-CoV papain-like protease using Z-Arg-Leu-Arg-Gly-Gly-AMC as substrate preincubated for 5 mins followed by substrate addition and measured for 10 mins by fluorescence assay; set-up: concentration or dose not given beside the values
Target sequence in this assay (K9N7C7 854-2740 limits assumed): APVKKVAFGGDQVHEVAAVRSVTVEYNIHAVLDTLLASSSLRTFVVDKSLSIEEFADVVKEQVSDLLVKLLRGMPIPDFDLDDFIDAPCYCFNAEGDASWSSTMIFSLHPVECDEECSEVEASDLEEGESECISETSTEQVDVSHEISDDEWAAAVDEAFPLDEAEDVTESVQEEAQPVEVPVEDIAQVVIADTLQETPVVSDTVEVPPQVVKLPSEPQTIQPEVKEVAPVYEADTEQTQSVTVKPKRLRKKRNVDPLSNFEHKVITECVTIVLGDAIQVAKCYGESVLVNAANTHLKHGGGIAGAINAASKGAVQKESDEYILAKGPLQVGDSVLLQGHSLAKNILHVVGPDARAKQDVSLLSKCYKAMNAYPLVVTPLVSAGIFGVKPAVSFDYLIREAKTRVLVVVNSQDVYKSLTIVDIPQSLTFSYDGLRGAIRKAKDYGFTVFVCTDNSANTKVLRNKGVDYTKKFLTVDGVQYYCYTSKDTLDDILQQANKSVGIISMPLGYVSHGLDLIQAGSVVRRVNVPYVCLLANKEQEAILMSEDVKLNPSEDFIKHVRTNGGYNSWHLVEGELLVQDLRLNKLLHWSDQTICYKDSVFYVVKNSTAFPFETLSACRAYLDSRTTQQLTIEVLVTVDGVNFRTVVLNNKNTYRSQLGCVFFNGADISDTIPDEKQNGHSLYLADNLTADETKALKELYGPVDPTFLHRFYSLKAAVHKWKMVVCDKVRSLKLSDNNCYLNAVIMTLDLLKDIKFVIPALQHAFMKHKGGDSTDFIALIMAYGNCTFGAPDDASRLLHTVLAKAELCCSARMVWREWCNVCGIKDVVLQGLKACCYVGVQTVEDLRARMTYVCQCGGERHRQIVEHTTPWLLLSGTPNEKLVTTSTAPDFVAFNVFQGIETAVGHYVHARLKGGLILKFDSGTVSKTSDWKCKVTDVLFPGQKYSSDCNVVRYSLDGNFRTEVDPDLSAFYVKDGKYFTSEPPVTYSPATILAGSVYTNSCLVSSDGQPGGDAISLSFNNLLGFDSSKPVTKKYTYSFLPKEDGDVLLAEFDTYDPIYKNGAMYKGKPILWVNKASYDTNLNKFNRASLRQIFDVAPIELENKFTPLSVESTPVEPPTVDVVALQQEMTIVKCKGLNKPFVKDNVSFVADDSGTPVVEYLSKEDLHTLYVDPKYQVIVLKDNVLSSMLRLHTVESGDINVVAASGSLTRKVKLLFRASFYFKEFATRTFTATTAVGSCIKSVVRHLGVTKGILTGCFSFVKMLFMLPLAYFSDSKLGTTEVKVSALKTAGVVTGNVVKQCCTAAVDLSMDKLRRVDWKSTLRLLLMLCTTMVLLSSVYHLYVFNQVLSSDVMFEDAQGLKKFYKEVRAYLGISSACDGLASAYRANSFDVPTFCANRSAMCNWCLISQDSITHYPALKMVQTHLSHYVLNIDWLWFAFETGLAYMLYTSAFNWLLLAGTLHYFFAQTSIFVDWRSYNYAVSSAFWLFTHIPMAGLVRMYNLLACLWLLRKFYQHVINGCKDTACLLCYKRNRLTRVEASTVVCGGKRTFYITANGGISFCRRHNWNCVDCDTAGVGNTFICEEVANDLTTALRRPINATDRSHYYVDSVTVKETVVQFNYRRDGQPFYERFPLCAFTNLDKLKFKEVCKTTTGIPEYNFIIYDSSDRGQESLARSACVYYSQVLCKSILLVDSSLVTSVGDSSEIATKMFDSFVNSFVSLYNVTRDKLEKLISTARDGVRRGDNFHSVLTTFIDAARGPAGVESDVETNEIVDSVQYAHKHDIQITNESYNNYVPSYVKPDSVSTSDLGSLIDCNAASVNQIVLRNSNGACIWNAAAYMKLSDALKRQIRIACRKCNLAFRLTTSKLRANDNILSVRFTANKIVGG

[3] = target: T1, Replicase polyprotein 1ab (Middle East respiratory syndrome-related coronavirus (isolate UnitedKingdom/H123990006/2012) (Betacoronavirus England 1) (Humancoronavirus EMC), UniProt K9N7C7); assay: as §1
T1 sequence (K9N7C7 854-2740 limits assumed): as above

[4] = target: Replicase polyprotein 1ab (Middle East respiratory syndrome-related coronavirus (isolate UnitedKingdom/H123990006/2012) (Betacoronavirus England 1) (Humancoronavirus EMC)) (UniProt K9N7C7); assay: Binding affinity to 15N-labelled His-tagged Apo-MRES-CoV papain-like protease by TROSY [1H-15N] spectroscopy
[5] = target: T1, Replicase polyprotein 1ab; assay: Competitive-inhibition of MERS-CoV papain-like protease using varying levels of Z-Arg-Leu-Arg-Gly-Gly-AMC as substrate by Dixon-plot analysis
[6] = target: T1, Replicase polyprotein 1ab; assay: Binding affinity to MERS-CoV papain-like protease by SPR analysis
Procedure, shortened: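 SPR on Biacore T200. Enzyme at 50 µg/mL in 10 mM sodium acetate pH 5.5 amine-coupled to CM5 chip (~10,000 RU); blank flow cells as reference. Compounds 0-50 µM (2-fold series) in PBSP + 0.5 mM TCEP, 2% DMSO, 30 µL/min, 25°C; double-referenced. KD from steady-state responses fit to rectangular hyperbola; rate constants from global 1:1 Langmuir fit.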

[7] = target: Replicase polyprotein 1ab (Middle East respiratory syndrome-related coronavirus (isolate UnitedKingdom/H123990006/2012) (Betacoronavirus England 1) (Humancoronavirus EMC)) (UniProt K9N7C7); assay: Inhibition of MERS-CoV papain-like protease at 50 uM using Z-Arg-Leu-Arg-Gly-Gly-AMC as substrate preincubated for 5 mins followed by substrate addition and measured for 10 mins by fluorescence assay relative to control
Procedure, shortened: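 Confirmation retest run by hand in triplicate at room temperature. Buffer: 50 mM HEPES pH 7.5, 0.01% Triton X-100, 0.1 mg/mL BSA, 2 mM DTT. Enzyme and compound preincubated 5 min, then Z-RLRGG-AMC added to 50 µM final. AMC fluorescence (ex 360/em 450 nm) followed continuously; percent inhibition calculated against DMSO control.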

[8] = target: Replicase polyprotein 1ab (Middle East respiratory syndrome-related coronavirus (isolate UnitedKingdom/H123990006/2012) (Betacoronavirus England 1) (Humancoronavirus EMC)) (UniProt K9N7C7); assay: Binding affinity to MERS-CoV papain-like protease in presence of Z-Arg-Leu-Arg-Gly-Gly-AMC by SPR analysis
Procedure, shortened: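 MERS-CoV PLpro was amine-coupled to a CM5 chip (~10,000 RU), with unmodified reference cells. Compounds (0-50 µM, 2-fold series) were injected with 500 µM Z-RLRGG-AMC substrate present, in PBSP + 0.5 mM TCEP + 2% DMSO at 30 µL/min and 25°C. Data were double-referenced, and KD came from a steady-state hyperbolic fit.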

Row | SMILES | inhibition [2] [%] | IC50 [3] [µM] | Kd [6] [µM] | also measured
1 | Cc1cc(C)n(S(=O)(=O)c2ccc(N)cc2)c(=O)n1 | 73 | 20 | 7.6 to 9.3 | inhibition [1]: Active; Activity [4]: Active; Ki [5]: 36.6 µM; inhibition [7]: > 50%
2 | O=[N+]([O-])c1ccc(O)c(O)c1 [4-Nitrocatechol] | – | 145 | – | –
3 | O=[N+]([O-])c1ccc(Cl)c2nonc12 | – | 141 | – | –
4 | O=C(O)c1cc(/C=C/c2ccc(N3CCOCC3)cc2)nc2ccccc12 | – | – | 7.6 to 112 | –
5 | Cc1ccc(S(=O)(=O)n2c(C)cc(C)nc2=O)cc1 | 11 | – | – | –
6 | COCC(=O)/C=C1\Sc2ccccc2N1C | – | – | 7.6 to 112 | –
7 | Nc1ccc([N+](=O)[O-])cn1 | – | 137 | – | –
8 | CC1CCCC(C)N1S(=O)(=O)c1ccc(N)cc1 (configuration not stated) | 7 | – | – | –
9 | O=C(NC1=CC=CC2C(=O)C=C(c3nn[nH]n3)OC12)c1ccc(OCCCCc2ccccc2)cc1 (configuration not stated) | – | – | – | Activity [8]: inactive; inhibition [7]: > 50%
10 | Nc1ccc(S(=O)(=O)N2CC(=O)NC(=O)C2)cc1 | 16 | – | – | –
11 | O=C(O)c1cc(/N=N/c2ccc(S(=O)(=O)Nc3ccccn3)cc2)ccc1O [SULFASALAZINE] | – | – | 7.6 to 112 | –
12 | Cn1c(=O)c2c(nc(NN=C3C(=O)NC(=O)NC3=O)n2C)n(C)c1=O | – | – | 7.6 to 112 | –
13 | CC(=O)Nc1ccc(S(=O)(=O)n2c(C)cc(C)nc2=O)cc1 | 2 | – | – | –
14 | Cc1ccc(C)c(CSc2nc(C3CCCCC3)c(C#N)c(=O)[nH]2)c1 | – | – | 7.6 to 112 | –
15 | O=Cc1ccc(O)c(O)c1 [PROTOCATECHUALDEHYDE] | – | 239 | – | –
